Experimental data: article PMC2810401 (Biochemistry, 2010)
≈ marks a conversion by molar mass, not a printed value. Where “and” joins values, the source holds several entries; their conditions need not be identical. Equal entries are not always repeated. Where two headings read alike, the source gives them in different places.

What was measured:
ADC β-lactamase [1] = target: T1, ADC β-lactamase (Acinetobacter baumannii, UniProt Q6DRA1); conditions: obtained previously by same methodology; cited from earlier work
ADC β-lactamase [2] = target: T1, ADC β-lactamase; experiment: Ki in direct competition assays with ADC; format: biochemical
ADC β-lactamase [3] = target: T1, ADC β-lactamase; experiment: ESI-MS of intact ADC incubated with inhibitors; conditions: 14 μM ADC, 15 min, inhibitor: enzyme 20:1; error ± 3 amu
In short: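 ADC-7 was expressed in E. coli BL21(DE3) from pET24a(+) with 0.2 mM IPTG at 37 °C for 4 hr. It was purified by preparative isoelectric focusing and gel-filtration FPLC. Incubations were run with and without test compound, then quenched with 0.1% TFA, desalted on C18 and kept on ice. Samples were diluted to 10 μM in 50% acetonitrile/0.1% TFA, nanospray-infused at 0.5 μl/min for 2 min on a Q-TOF, and spectra were deconvoluted.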

E. coli DH10B blaADC = conditions: E. coli DH10B harboring blaADC; previous data; cited from earlier work

**Q.** With `O=C(O)[C@H]1/C(=C/CO)O[C@@H]2CC(=O)N21` [Clavulanate] as the molecule, how does the Ki (ADC β-lactamase [1]) read?
**A.** 4280 µM

**Q.** For `C[C@@H](O)[C@H]1C(=O)N2C(C(=O)O)=C(S[C@@H]3CN[C@H](CNS(N)(=O)=O)C3)[C@H](C)[C@H]12` [Doripenem], which Ki (ADC β-lactamase [2]) is on record?
**A.** 12.2 ± 0.4 µM

**Q.** And the “Species observed in deconvoluted spectra” value (ADC β-lactamase [3])?
**A.** 41,058 amu and 41,015 amu

**Q.** What about the “Δ difference from β-lactamase molecular weight” value (from here on “Δ difference”) (ADC β-lactamase [3]) of the same molecule?
**A.** 420 amu and 377 amu

**Q.** For `C[C@@H](O)[C@H]1C(=O)N2C(C(=O)O)=C(S[C@@H]3CN[C@H](C(=O)Nc4cccc(C(=O)O)c4)C3)[C@H](C)[C@H]12` [Ertapenem], which Ki (ADC β-lactamase [2]) is on record?
**A.** 5.8 ± 0.2 µM

**Q.** And the MIC (E. coli DH10B blaADC)?
**A.** 0.06 µg/mL (≈ 0.126 µM)

**Q.** What about the “Species observed in deconvoluted spectra” value (ADC β-lactamase [3]) of the same molecule?
**A.** 41,069 amu and 41,112 amu

**Q.** What about the “Δ difference” value (ADC β-lactamase [3]) of the same molecule?
**A.** 431 amu and 474 amu

**Q.** Which results are given for `C[C@@H](O)[C@H]1C(=O)N2C(C(=O)O)=C(SCCN=CN)C[C@H]12` [Imipenem]?
**A.** Ki (ADC β-lactamase [2]): 1.3 ± 0.1 µM; Species observed in deconvoluted spectra (ADC β-lactamase [3]): 40,936 amu and 40,893 amu; Δ difference from β-lactamase molecular weight (ADC β-lactamase [3]): 298 amu and 255 amu

**Q.** With `C[C@@H](O)[C@H]1C(=O)N2C(C(=O)O)=C(S[C@@H]3CN[C@H](C(=O)N(C)C)C3)[C@H](C)[C@H]12` [Meropenem] as the molecule, how does the Ki (ADC β-lactamase [2]) read?
**A.** 19 ± 2 µM

**Q.** And the MIC (E. coli DH10B blaADC)?
**A.** 0.06 µg/mL (≈ 0.156 µM)

**Q.** What about the “Species observed in deconvoluted spectra” value (ADC β-lactamase [3]) of the same molecule?
**A.** 41,021 amu and 40,979 amu

**Q.** And the “Δ difference” value (ADC β-lactamase [3])?
**A.** 383 amu and 341 amu

**Q.** For `CC1(C)[C@H](C(=O)O)N2C(=O)C[C@H]2S1(=O)=O` [Sulbactam], which Ki (ADC β-lactamase [1]) is on record?
**A.** 109 ± 3 µM

**Q.** With `C[C@]1(Cn2ccnn2)[C@H](C(=O)O)N2C(=O)C[C@H]2S1(=O)=O` [Tazobactam] as the molecule, how does the Ki (ADC β-lactamase [1]) read?
**A.** 91 ± 21 µM
